For one assay, the system named is Bacillus subtilis. Nature of the assay: Antibacterial activity against Bacillus subtilis after 24 hrs by two-fold serial dilution assay. The class given is functional. The gist of the method:
(§1)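 Twofold serial broth dilution following NCCLS guidance, with Chloromycin, Norfloxacin and Fluconazole as positive controls. MIC in μM is the lowest concentration giving complete inhibition of visible bacterial or fungal growth.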

Another assay has as its system Micrococcus luteus. The assay is described as follows: Antibacterial activity against Micrococcus luteus ATCC 4698 after 24 hrs by two-fold serial dilution assay. In kind it is functional, NCTC 2665. The gist of the method: as §1
The subject of assay [1] is Staphylococcus aureus. Nature of the assay: Antibacterial activity against Staphylococcus aureus ATCC 25923 after 24 hrs by two-fold serial dilution assay. In kind it is functional. In short, it runs like this:
as §1

The subject of assay [2] is Escherichia coli. Nature of the assay: Antibacterial activity against Escherichia coli JM109 after 24 hrs by two-fold serial dilution assay. In kind it is functional. In short, it runs like this: as §1
The subject of assay [3] is Escherichia coli. The assay is described as follows: Antibacterial activity against Escherichia coli DH52 after 24 hrs by two-fold serial dilution assay. The class given is functional. In short, it runs like this: as §1
The subject of the next assay is Pseudomonas aeruginosa. Nature of the assay: Antibacterial activity against Pseudomonas aeruginosa after 24 hrs by two-fold serial dilution assay. In kind it is functional. In short, it runs like this: as §1
The test system of a further assay is Proteus vulgaris. Nature of the assay: Antibacterial activity against Bacillus proteus ATCC 13315 after 24 hrs by two-fold serial dilution assay. The class given is functional. In short, it runs like this: as §1
The test system of another assay is Pichia norvegensis. Nature of the assay: Antifungal activity against Candida mycoderma after 24 hrs by two-fold serial dilution assay. The class given is functional. The gist of the method: as §1
In the next assay the test system is Cyberlindnera jadinii. The assay is described as follows: Antifungal activity against Candida utilis after 24 hrs by two-fold serial dilution assay. In kind it is functional. The gist of the method: as §1
The next assay has as its system Saccharomyces cerevisiae. The assay is described as follows: Antifungal activity against Saccharomyces cerevisiae after 24 hrs by two-fold serial dilution assay. In kind it is functional. In short, it runs like this:
as §1

The next assay has as its system Aspergillus flavus. Nature of the assay: Antifungal activity against Aspergillus flavus after 24 hrs by two-fold serial dilution assay. The class given is functional. In short, it runs like this:
as §1

The test system of the next assay is Candida albicans. The assay is described as follows: Antifungal activity against Candida albicans ATCC 76615 after 24 hrs by two-fold serial dilution assay. In kind it is functional. The gist of the method:
as §1

In a further assay the test system is Salmonella typhi. The assay is described as follows: Antibacterial activity against Bacillus typhi after 24 hrs by two-fold serial dilution assay. The class given is functional, Salmonella enterica subsp. enterica serovar Typhi.
A further assay deals with Shigella dysenteriae. Nature of the assay: Antibacterial activity against Shigella dysenteriae after 24 hrs by two-fold serial dilution assay. In kind it is functional.
Assay [4] concerns Staphylococcus aureus. Nature of the assay: Antibacterial activity against methicillin-resistant Staphylococcus aureus N315 after 24 hrs by two-fold serial dilution assay. In kind it is functional.
[5] abbreviates: Staphylococcus aureus, ATCC 25923, 24 h, read-out: MIC.
The mark [6] stands for this setting: Escherichia coli, DH52, 24 h, read-out: MIC.
The mark [7] stands for this setting: Saccharomyces cerevisiae, 24 h, read-out: MIC.
Where [8] appears, read: Shigella dysenteriae, 24 h, read-out: MIC.
The mark [9] stands for this setting: Pichia norvegensis, 24 h, read-out: MIC.
The mark [10] stands for this setting: Candida albicans, ATCC 76615, 24 h, read-out: MIC.
Where [11] appears, read: Williopsis jadinii, 24 h, read-out: MIC.

In brackets after ≈: the same amount, converted by molar mass.

For the molecule `COc1cc(-c2nc3ccccc3n2Cc2cccc(F)c2)c2c(c1O)CN1CCc3cc4c(cc3C1C2)OCO4.Cl` (configuration not stated), the minimum inhibitory concentration (MIC) came out at 88.5 µM in the assay on Bacillus subtilis; 70.8 µM against Micrococcus luteus; 70.8 µM in the assay with Staphylococcus aureus [1]; 70.8 µM in the assay on Escherichia coli [2]; 141.6 µM in the assay with Escherichia coli [3]; 212.4 µM with Pseudomonas aeruginosa. Moreover, the MIC with Proteus vulgaris is 88.5 µM; against Pichia norvegensis it was 70.8 µM; in the assay with Cyberlindnera jadinii, 106.2 µM; in the assay with Saccharomyces cerevisiae, 35.4 µM; against Aspergillus flavus, 88.5 µM; against Candida albicans, 70.8 µM.

`COc1cc(-c2nc3ccccc3n2Cc2ccc(Cl)cc2)c2c(c1O)CN1CCc3cc4c(cc3C1C2)OCO4.Cl` (configuration not stated): the MIC in the assay with Bacillus subtilis turned out to be 134 µM; against Micrococcus luteus it was 535.9 µM; in the assay with Staphylococcus aureus [1] it was 267.9 µM; against Escherichia coli [2], 535.9 µM; in the assay on Escherichia coli [3], 669.8 µM; against Pseudomonas aeruginosa it was 535.9 µM. Besides, the MIC in the assay with Salmonella typhi was found to be 201 µM; in the assay on Proteus vulgaris, 535.9 µM; against Pichia norvegensis, 267.9 µM; in the assay with Cyberlindnera jadinii, 535.9 µM; with Saccharomyces cerevisiae it was 803.8 µM; with Aspergillus flavus it was 669.8 µM. In the assay on Candida albicans, this molecule registered an MIC of 401.9 µM.

Turning to `COc1cc(-c2nc3ccccc3n2Cc2ccccc2F)c2c(c1O)CN1CCc3cc4c(cc3C1C2)OCO4.Cl` (configuration not stated), the minimum inhibitory concentration (MIC) came out at 33.5 µM in the assay on Bacillus subtilis; 20.9 µM against Micrococcus luteus; 20.9 µM against Escherichia coli [2]; 20.9 µM against Escherichia coli [3]; 50.2 µM against Shigella dysenteriae; 67 µM in the assay on Pseudomonas aeruginosa. In addition, the MIC with Salmonella typhi was 6.3 µM; with Proteus vulgaris, 20.9 µM; in the assay with Pichia norvegensis, 10.5 µM; in the assay with Cyberlindnera jadinii it was 12.6 µM; against Saccharomyces cerevisiae, 83.8 µM; against Aspergillus flavus, 803.8 µM. In the assay with Candida albicans, the minimum inhibitory concentration (MIC) worked out at 20.9 µM.

Consider `COc1cc(-c2nc3ccccc3n2Cc2ccc(F)cc2)c2c(c1O)CN1CCc3cc4c(cc3C1C2)OCO4` (configuration not stated), for which the MIC in the assay with Bacillus subtilis was determined as 20.1 µM (≈ 11 µg/mL); against Micrococcus luteus, 40.1 µM (≈ 22 µg/mL); in the assay on Staphylococcus aureus [1] (setting [5]) it was 60.2 µM (≈ 33.1 µg/mL); in the assay on Escherichia coli [2], 25.1 µM (≈ 13.8 µg/mL); in the assay with Escherichia coli [3] (setting [6]), 100 µM (≈ 55.1 µg/mL); against Pseudomonas aeruginosa it was 25.1 µM (≈ 13.8 µg/mL). For the same molecule, the MIC stood at 25.1 µM (≈ 13.8 µg/mL) in the assay on Proteus vulgaris; 25.1 µM (≈ 13.8 µg/mL) with Pichia norvegensis; 60.2 µM (≈ 33.1 µg/mL) in the assay with Cyberlindnera jadinii; 20.1 µM (≈ 11 µg/mL) in the assay on Saccharomyces cerevisiae (setting [7]); 50.2 µM (≈ 27.6 µg/mL) in the assay on Aspergillus flavus; 25.1 µM (≈ 13.8 µg/mL) against Candida albicans.

Take `COc1cc(-c2nc3ccccc3n2Cc2cccc(F)c2)c2c(c1O)CN1CCc3cc4c(cc3C1C2)OCO4` (configuration not stated): the minimum inhibitory concentration (MIC) in the assay with Staphylococcus aureus [4] stood at 12.2 µM (≈ 6.71 µg/mL); with Bacillus subtilis, 19.4 µM (≈ 10.7 µg/mL); in the assay on Micrococcus luteus, 19.4 µM (≈ 10.7 µg/mL); in the assay with Staphylococcus aureus [1] (setting [5]), 48.5 µM (≈ 26.7 µg/mL); against Escherichia coli [2], 29.1 µM (≈ 16 µg/mL); in the assay with Escherichia coli [3], 38.8 µM (≈ 21.3 µg/mL). The MIC in the assay with Shigella dysenteriae (setting [8]) came out at 116 µM (≈ 64 µg/mL); in the assay with Pseudomonas aeruginosa, 48.5 µM (≈ 26.7 µg/mL); with Proteus vulgaris it was 38.8 µM (≈ 21.3 µg/mL); in the assay on Pichia norvegensis (setting [9]) it was 48.5 µM (≈ 26.7 µg/mL); against Cyberlindnera jadinii, 48.5 µM (≈ 26.7 µg/mL); in the assay with Saccharomyces cerevisiae (setting [7]), 24.3 µM (≈ 13.4 µg/mL). Moreover, the results for the MIC with Aspergillus flavus and with Candida albicans (setting [10]) were 24.3 µM (≈ 13.4 µg/mL) and 48.5 µM (≈ 26.7 µg/mL), respectively.

As for `OC(Cn1cncn1)(Cn1cncn1)c1ccc(F)cc1F` [FLUCONAZOLE], the minimum inhibitory concentration (MIC) is 26.1 µM (≈ 7.99 µg/mL) in the assay on Pichia norvegensis (setting [9]); 10.9 µM (≈ 3.34 µg/mL) in the assay on Cyberlindnera jadinii (setting [11]); 52.2 µM (≈ 16 µg/mL) in the assay on Saccharomyces cerevisiae (setting [7]); 836 µM (≈ 256 µg/mL) in the assay with Aspergillus flavus (Aspergillus flavus, 24 h, read-out: MIC).

On to `COc1cc(-c2nc3ccccc3n2Cc2ccccc2F)c2c(c1O)CN1CCc3cc4c(cc3C1C2)OCO4` (configuration not stated), for which the MIC came out at 24.3 µM (≈ 13.4 µg/mL) with Staphylococcus aureus [4] (Staphylococcus aureus, N315, 24 h, read-out: MIC); 48.5 µM (≈ 26.7 µg/mL) with Bacillus subtilis (Bacillus subtilis, 24 h, read-out: MIC); 29.1 µM (≈ 16 µg/mL) in the assay with Micrococcus luteus (Micrococcus luteus, NCTC 2665, 24 h, read-out: MIC); 58.2 µM (≈ 32 µg/mL) in the assay on Staphylococcus aureus [1]; 29.1 µM (≈ 16 µg/mL) with Escherichia coli [2] (Escherichia coli, JM109, 24 h, read-out: MIC); 38.8 µM (≈ 21.3 µg/mL) in the assay on Escherichia coli [3] (setting [6]). In addition, the MIC in the assay with Shigella dysenteriae (setting [8]) came out at 48.5 µM (≈ 26.7 µg/mL); in the assay with Pseudomonas aeruginosa (Pseudomonas aeruginosa, 24 h, read-out: MIC), 58.2 µM (≈ 32 µg/mL); in the assay with Proteus vulgaris (Proteus vulgaris, ATCC 13315, 24 h, read-out: MIC), 38.8 µM (≈ 21.3 µg/mL); in the assay with Pichia norvegensis (setting [9]) it was 19.4 µM (≈ 10.7 µg/mL); in the assay with Cyberlindnera jadinii (setting [11]) it was 9.7 µM (≈ 5.33 µg/mL); in the assay on Saccharomyces cerevisiae (setting [7]) it was 58.2 µM (≈ 32 µg/mL). The MIC against Aspergillus flavus and in the assay with Candida albicans (setting [10]) was 24.3 µM (≈ 13.4 µg/mL) each time.

Usually MIC stands for the least concentration at which growth counts as inhibited.

The record behind these values is ChEMBL document CHEMBL4049410, “Novel benzimidazolyl tetrahydroprotoberberines: Design, synthesis, antimicrobial evaluation and multi-targeting exploration” (2017).
